NR2E3 ag-1: agonists of human nuclear receptor NR2E3 | AID 2300 | GST-NR2E3/biotin-RetCOR TR-FRET, 1536-well | 320,000 tested, 0.12% active | Q9Y5X4 | inhibition of corepressor binding, % at 4.78 µM;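 active = percent inhibition above the cutoff of mean plus 3 SD of all tested compounds, set per screening campaign, cut at about 20% in these data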;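 also: 0% = DMSO wells and 100% = biotin wells as full block of FRET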
Target sequence (Q9Y5X4 whole entry, looked up): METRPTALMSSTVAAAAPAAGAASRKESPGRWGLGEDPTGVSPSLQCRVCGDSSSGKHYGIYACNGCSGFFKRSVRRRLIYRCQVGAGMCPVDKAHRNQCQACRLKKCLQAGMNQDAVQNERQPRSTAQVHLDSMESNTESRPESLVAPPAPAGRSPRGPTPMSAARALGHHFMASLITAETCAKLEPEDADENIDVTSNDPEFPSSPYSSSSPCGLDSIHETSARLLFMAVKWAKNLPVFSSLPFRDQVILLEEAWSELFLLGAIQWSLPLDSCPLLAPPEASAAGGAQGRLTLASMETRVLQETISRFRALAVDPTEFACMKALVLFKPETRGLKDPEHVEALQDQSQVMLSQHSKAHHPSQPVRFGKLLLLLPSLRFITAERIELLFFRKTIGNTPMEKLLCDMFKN
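Material: NR2E3–RetCOR corepressor complex / Incubation: Compound–protein incubation for 5 h at 4 °C / Dosing: compound at 4.8 µM, single dose / Detection: time-resolved FRET / Benchmarks: high control biotin, low control 0.6% DMSO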
MPTP block: inhibitors of mitochondrial permeability transition pore; inhibition, % at 10 µM; isolated mouse mitochondria, Ca2+ swelling absorbance, 30 min; 360,000 tested, 1.4% active;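 active = inhibition of 50% or more, scaled per plate between neutral and stimulator controls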;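 also: 0% = DMSO wells given calcium and 100% = 1 mM EGTA wells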
Jurkat NFkB inh: lowers PMA/ionomycin-induced NF-kB signal in Jurkat cells | PMA/ionomycin-induced NF-kB luciferase reporter, luminescence | inhibition, % at 4 µM | 330,000 tested, 0.53% active; in the data active = inhibition above about 50%
aDG glyco up: alpha-DG glycosylation activation. Pro5-aDG cells, alpha-DG glycosylation AlphaScreen (IIH6); 0% Pro5, 100% B10-LARGE cell signal. activation, % at 10 µM. 360,000 tested, 0.22% active. AID 624168;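 active = activation of at least 8% versus controls, or a plate z-score of at least 8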;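 also: Pro5 are CHO cells carrying HIG-tagged alpha-DG that lacks glycosylation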
697 NFkB inh: lowers PMA/ionomycin-induced NF-kB signal in 697 B cells. inhibition, % at 4 µM. 697 B-cell NF-kB luciferase reporter, 16 h. 330,000 tested, 0.33% active; in the data active = inhibition above about 35%
NR2E3 ag-2: agonists of human NR2E3 nuclear receptor; Q9Y5X4; CHO-S Gal4-NCOR/VP16-NR2E3 two-hybrid, luciferase; inhibition of corepressor binding, % at 3.98 µM; 360,000 tested, 0.35% active;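 active = inhibition above the mean of all tested compounds plus 3 SD, cut at about 70% in these data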;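 also: 0% = DMSO with NR2E3 transfected cells and 100% = cells lacking NR2E3 construct; higher means lower luciferase signal from less NR2E3 corepressor binding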
Jurkat NFkB conf: lowers PMA/ionomycin-induced NF-kB signal in Jurkat cells. shares compounds with Jurkat NFkB inh. Jurkat NF-kB luciferase, 16 h. inhibition, % at 4 µM. AID 435020. 2,700 tested, 27% active;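 active = inhibition reaching about 45% at 4 µM in either replicate, limit read from the data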;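 also: plate controls were PMA/ionomycin stimulated DMSO wells for no effect and unstimulated DMSO wells for full effect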
An asterisk follows results filed as active; nt = no result shown. An excerpt weighted towards active compounds, which were near 2.4% of everything screened.

SMILES	NR2E3 ag-1	MPTP block	Jurkat NFkB inh	aDG glyco up	697 NFkB inh	NR2E3 ag-2	Jurkat NFkB conf
Cc1ccc(C(=O)CSC2=C(C#N)C(c3ccco3)C3=C(CCCC3=O)N2)cc1 (stereo not given)	2.7	4.6	66.6*	-0.3	-83.6	-161.5	44.2
O=C(N/N=C/c1cccc([N+](=O)[O-])c1)c1cccc(Br)c1	3.9	8.1	-15.3	0.0	-19.4	-16.2	nt
COc1ccc(OC)c(Nc2cc(C)nc3ccc(C)cc23)c1	2.1	7.0	62.1*	-0.2	-56.1	-50.2	14.8
COC(=O)[C@]1(Cc2ccccc2)N[C@H](CN(C)C(=O)COc2ccccc2)[C@@H]2C(=O)N(Cc3ccccc3)C(=O)[C@@H]21	nt	0.8	-9.1	0.2	-5.1	-7.9	nt
CCOC(=O)Nc1sc(C)nc1-c1ccccc1	5.8	-2.2	-5.0	-0.2	-10.9	-10.7	nt
O=C(NCCCn1ccnc1)Nc1ccc(Cl)cc1	1.7	17.8	-3.4	-0.2	12.8	-21.1	nt
COC(=O)C(NS(=O)(=O)c1ccc(N2CCCC2=O)cc1)c1ccccc1 (stereo not given)	0.3	-0.7	-2.6	0.7	0.2	-3.3	nt
Clc1ccc(Cn2ncc3c(NCc4ccccc4)ncnc32)cc1	-0.2	-0.2	56.4*	0.4	-27.7	-90.9	33.7
O=c1n(-c2ccc(Br)cc2)cnn1-c1ncccc1[N+](=O)[O-]	-3.1	-3.1	-56.1	0.0	-37.1	-106.5	nt
Cc1ccc(/C=N/NC(=O)NN(C)c2ncc(C(F)(F)F)cc2Cl)cc1	0.9	-0.9	-2.2	0.8	3.3	-2.8	nt
O=C(CCNC(=O)c1ccc(Cl)cc1)Nc1cc(C(F)(F)F)ccc1N1CCOCC1	nt	-0.8	nt	0.3	nt	-0.6	nt
Nc1c(C(=O)Nc2cccc(C(=O)O)c2)sc2nc3c(cc12)CCCC3	2.9	-2.1	69.7*	-0.1	16.2	-203.0	-54.3
CCOC(=O)c1ccccc1NC(=O)Cn1c(-c2nonc2N)nc2ccccc21	1.7	3.5	81.7*	-0.1	14.6	-2.5	61.2*
COc1ccc2nc(C)cc(Nc3ccc(N4CCN(C)CC4)cc3)c2c1	0.3	-0.3	74.1*	-0.1	10.6	-61.5	-25.9
CS(=O)(=O)c1ccc2nc(NC(=O)Nc3ccccc3F)sc2c1	3.1	1.2	-123.7	-0.1	-154.0	-184.7	nt
O=C(Nc1ccc(S(=O)(=O)N2CCOCC2)cc1)c1ccc(CN2CCc3ccccc3C2)cc1	-1.7	nt	76.6*	nt	30.5	nt	74.2*
CN1/C(=C/c2cccc[n+]2C)Sc2ccccc21	0.3	-0.2	70.5*	0.0	13.5	21.8	5.7
CCCCn1cnc2c(sc3nc4c(cc32)CSC(C)(C)C4)c1=O	-0.1	-0.4	-150.1	0.2	-129.5	-70.0	-78.0
COc1ccccc1OCc1ccc(C(=O)NN)o1	-2.5	0.1	-18.3	-0.1	10.7	-9.5	nt
CCC(=O)NC(c1ccc(C)cc1)c1ccc2cccnc2c1O (stereo not given)	4.8	-1.1	55.4*	-0.4	-5.7	0.2	75.6*
O=C(Nc1ccc(Cl)cn1)c1ccc2c(Cl)c3c(nc2c1)CCC3	0.5	8.1	-157.3	-0.1	-168.3	-10.1	-93.0
Nc1ncnc2c1ncn2[C@@H]1O[C@H](COP(=O)(O)OP(=O)(O)OP(=O)(O)O)[C@@H](O)[C@H]1O	5.7	0.2	7.8	0.2	16.9	-20.4	nt
COc1ccc(NC(=S)NN(C)C(=S)Nc2ccc(OC)cc2)cc1	3.8	0.1	65.5*	0.0	-49.0	-31.9	-2.0
Cn1cccc1/C=C1\SC(=Nc2ccc(O)cc2)NC1=O	-4.9	1.3	56.0*	-0.1	-52.4	-25.7	8.2
O=C(NCCOc1ccccc1F)c1cc([N+](=O)[O-])ccc1N1CCOCC1	1.0	-1.9	56.7*	-0.1	-7.9	-25.0	29.5
SMILES	NR2E3 ag-1	MPTP block	Jurkat NFkB inh	aDG glyco up	697 NFkB inh	NR2E3 ag-2	Jurkat NFkB conf
Cc1cccc(C)c1NC(=O)C1C(c2ccc3c(c2)OCO3)=Nc2ccccc2N1C(=O)c1cccc2ccccc12 (stereo not given)	nt	3.1	nt	-0.5	nt	nt	nt
CC1(C)CC(N2CCN(c3ccccc3)CC2)=CC(=[N+]2CCCC2)C1	6.3	2.3	57.5*	0.0	4.6	1.4	27.5
CC(=O)Nc1ccc(S(=O)(=O)N2c3ccc(F)cc3CCC2C)cc1 (stereo not given)	-0.7	5.5	56.5*	-0.1	-20.6	-47.1	42.0
COc1ccc(/C=N/Nc2ncccc2[N+](=O)[O-])c(OC)c1	-0.8	1.2	-156.8	0.0	-170.9	-21.9	1.3
COc1ccc(-c2coc3cc4oc(=O)c5ccccc5c4cc23)cc1F	-1.9	2.6	73.3*	-0.2	-59.7	-45.4	2.9
CCC1(c2ccccc2)NC(=O)N(CC(=O)Nc2cc(C(F)(F)F)ccc2N2CCCC2)C1=O (stereo not given)	0.4	-0.2	53.5*	0.4	9.8	-35.6	-17.1
CCc1nc2ccc(C(=O)N(C)CCCN(C)C)cn2c1N(C)Cc1cc2ccccc2s1	nt	-0.5	nt	0.5	nt	-18.0	nt
Cc1cc(C(=O)COc2cccnc2[N+](=O)[O-])c(C)n1Cc1ccco1	-0.3	10.5	7.6	0.0	0.0	29.0	nt
CN(C)Cc1ccccc1Sc1ccccc1Br	-2.3	0.1	10.4	-0.2	-6.4	-12.9	nt
C/C(N)=C(/C#N)C(=O)CSc1nnc(-c2ccccc2Br)o1	-0.7	-2.0	-156.0	0.1	-217.4	-212.5	-115.7
O=C(NCC(F)(F)F)c1cc2c(c(-c3cccc(-c4ccccc4F)c3)n1)[C@H](CCO)N(C(=O)CC1CC1)C2	nt	-2.9	nt	-0.1	nt	-10.7	nt
O=C(Nc1nc2ccccc2s1)NC1CCCCC1	1.7	1.1	-179.3	0.1	-133.4	-85.0	-112.1
Cc1ccc(C(=O)O/N=C(\N)c2ccccn2)c(C)c1	1.4	-0.6	76.2*	0.6	-11.8	-30.1	92.2*
O=C(Nc1ccc(Cc2ccncc2)cc1)c1ccc(S(=O)(=O)N2CCCC2)cc1	nt	0.0	50.2*	3.9	3.2	20.6	47.1*
Brc1ccc2c(c1)CN1CCCC1=N2	-0.2	-0.9	73.5*	-0.3	26.3	-33.3	24.2
CCN(c1ccccc1)S(=O)(=O)c1cc(C(=O)Nc2ccccc2Cl)ccc1F	1.6	1.9	-2.6	0.7	3.4	19.0	nt
Cc1cccc(N2CCN(C(=O)COc3cc4oc(=O)cc(C)c4cc3Cl)CC2)c1C	0.3	-1.6	54.2*	0.8	-26.4	-4.1	8.3
CC1(C)N=C(N)N=C(N)N1c1ccc(Oc2ccc(Cl)cc2)c(Cl)c1	-2.2	-0.9	82.4*	-0.2	28.6	-17.6	66.2*
CN(C)S(=O)(=O)N(CC(=O)N1CCN(c2ccccc2)CC1)c1ccccc1	-1.2	1.1	-26.7	0.1	-35.0	-14.4	nt
CN(C)CCCN(C(=O)C1=COCCO1)c1nc2ccc(Br)cc2s1	1.8	-2.0	2.6	0.8	5.6	-20.8	nt

From PubChem
